# Results reported in ChEMBL document CHEMBL1138870, “In vitro and in vivo efficacy and in vitro metabolism of 1-phenyl-3-aryl-2-propen-1-ones against Plasmodium falciparum” (Bioorg Med Chem Lett, 2006).
# Calls of active or inactive are those of the source. The calls are words filed in the database; no cut-off is given here.
# Experiments:
# [1] = tested on: Plasmodium falciparum; test: Antimalarial activity against Plasmodium falciparum W2; format: functional, organism-based
# Summary of the method: (§1)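 Cultured P. falciparum parasites were exposed to compound, and inhibition of [³H]hypoxanthine uptake was measured to give the IC50. Values come from a single experiment.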
# [2] = tested on: Plasmodium falciparum; test: Antimalarial activity against Plasmodium falciparum D6; format: functional, organism-based; summary of the method: as §1
# [3] = tested on: Plasmodium falciparum; test: Resistance index, IC50 of Plasmodium falciparum W2/IC50 Plasmodium falciparum D6; format: ADME, organism-based; settings: in vitro
# Summary of the method: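 Ratio of IC50 against P. falciparum W2 to IC50 against strain D6. Each IC50 comes from in vitro inhibition of [3H]hypoxanthine uptake by the parasites, with values from a single experiment.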
# [4] = tested on: Mus musculus; test: Effect on survival of mice (Mus musculus) infected with Plasmodium berghei at 640 mg/kg, perorally; format: functional, organism-based; parameters: dose 640 mg/kg
# Summary of the method: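 Mice were inoculated intraperitoneally on day 0 with 1.0 × 10⁶ P. berghei P-line-infected red cells. Compound was dissolved in DMSO, diluted with 0.5% hydroxyethylcellulose and 0.1% Tween, and given orally once daily on days 3–7 at 640 mg/kg/dose. Survival of five treated mice was compared with five untreated infected controls.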
# [5] = Metabolic stability in mouse liver microsomes; format: ADME, Microsome
SMILES,IC50 [1],IC50 [2],Ratio IC50 [3],Activity [4],half-life [5]
COc1cccc(OC)c1C(=O)/C=C/c1cnc2ccccc2c1,1.1 µM,2.2 µM,0.53,–,–
COc1ccc(C(=O)/C=C/c2cnc3ccccc3c2)cc1OC,2.2 µM,3.4 µM,0.65,–,–
COc1ccc(C(=O)/C=C/c2cccc3ccccc23)cc1,10 µM,9.1 µM,1.1,–,–
COc1ccc(C(=O)/C=C/c2cccc3ccccc23)cc1OC,5 µM,5.2 µM,0.96,–,–
COc1ccc(C(=O)/C=C/c2ccnc3ccccc23)cc1F,3.2 µM,0.93 µM,3.4,inactive,30.6 min
COc1ccc(C(=O)/C=C/c2cccc3ccccc23)c(OC)c1OC,5.8 µM,4.3 µM,1.3,–,–
COc1ccc(C(=O)/C=C/c2ccc3ccccc3c2)c(OC)c1OC,> 14 µM,> 14 µM,–,–,–
COc1ccc(C(=O)/C=C/c2ccnc3ccccc23)c(OC)c1OC,> 14 µM,2.6 µM,–,–,–
COc1cc(OC)cc(C(=O)/C=C/c2cccc3ccccc23)c1,4.3 µM,4.5 µM,0.96,–,–
O=C(/C=C/c1cnc2ccccc2c1)c1ccc(F)c(F)c1,5.8 µM,8.5 µM,0.68,–,–
O=C(/C=C/c1ccnc2ccccc12)c1ccc(Cl)cc1Cl,18 µM,6.2 µM,2.9,–,–
COc1ccc(C(=O)/C=C/c2ccnc3ccccc23)c(OC)c1,2 µM,3 µM,0.67,–,–
O=C(/C=C/c1cnc2ccccc2c1)c1ccc(Cl)c(Cl)c1,12 µM,3.1 µM,3.9,–,–
COc1ccc(C(=O)/C=C/c2cnc3ccccc3c2)c(OC)c1OC,2.8 µM,6.7 µM,0.42,–,–
O=C(/C=C/c1ccnc2ccccc12)c1cc(Cl)ccc1Cl,0.23 µM,0.19 µM,1.2,inactive,–
COc1cc(F)ccc1C(=O)/C=C/c1cnc2ccccc2c1,1.5 µM,1.1 µM,1.4,–,–
COc1ccc(OC)c(C(=O)/C=C/c2cnc3ccccc3c2)c1,2.7 µM,2 µM,1.4,–,–
O=C(/C=C/c1cnc2ccccc2c1)c1cc(F)ccc1F,7.8 µM,5.6 µM,1.4,–,–
O=C(/C=C/c1ccnc2ccccc12)c1ccc(F)c(F)c1,5.7 µM,9.4 µM,0.61,–,–
COc1ccc(C(=O)/C=C/c2ccc3ccccc3c2)c(OC)c1,> 16 µM,8.7 µM,–,–,–

SMILES,IC50 [1],IC50 [2],Ratio IC50 [3],Activity [4],half-life [5]
COc1ccc(C(=O)/C=C/c2cnc3ccccc3c2)cc1F,2.7 µM,1.6 µM,1.7,–,–
COc1ccc(C(=O)/C=C/c2ccnc3ccccc23)cc1Cl,0.95 µM,1.8 µM,0.53,–,–
COc1ccc(C(=O)/C=C/c2cccc3ccccc23)c(OC)c1,4.6 µM,4.9 µM,0.94,–,–
COc1cc(C(=O)/C=C/c2cccc3ccccc23)cc(OC)c1OC,4.8 µM,5.2 µM,0.92,–,–
O=C(/C=C/c1cnc2ccccc2c1)c1cc(Cl)ccc1Cl,1.7 µM,0.62 µM,2.7,inactive,24.6 min
COc1ccc(C(=O)/C=C/c2ccnc3ccccc23)cc1,10 µM,5.4 µM,1.9,–,–
COc1cc(OC)cc(C(=O)/C=C/c2ccc3ccccc3c2)c1,9.5 µM,7.4 µM,1.3,–,–
COc1ccc(C(=O)/C=C/c2ccc3ccccc3n2)c(OC)c1OC,3.3 µM,2.9 µM,1.1,–,–
COc1ccc(Cl)cc1C(=O)/C=C/c1cnc2ccccc2c1,0.59 µM,0.95 µM,0.62,–,–
COc1ccc(C(=O)/C=C/c2ccc3ccccc3n2)cc1,> 17 µM,4.7 µM,–,–,–
O=C(/C=C/c1ccc2ccccc2n1)c1ccc(F)cc1F,1.3 µM,2.3 µM,0.57,–,–
CCN(CC)CCCC(C)Nc1ccnc2cc(Cl)ccc12 (stereo not drawn),–,–,–,Active,–
COc1ccc(C(=O)/C=C/c2ccnc3ccccc23)c(F)c1,4.5 µM,2.4 µM,1.9,–,–
COc1cc(C(=O)/C=C/c2cnc3ccccc3c2)cc(OC)c1OC,14 µM,21 µM,0.67,–,–
COc1ccc(F)cc1C(=O)/C=C/c1ccc2ccccc2n1,0.67 µM,3.8 µM,0.18,–,–
COc1ccc(C(=O)/C=C/c2ccnc3ccccc23)cc1OC,0.5 µM,0.88 µM,0.57,inactive,15.6 min
COc1ccc(C(=O)/C=C/c2cnc3ccccc3c2)cc1,3.3 µM,1.8 µM,1.8,–,–
COc1ccc(C(=O)/C=C/c2ccc3ccccc3n2)cc1F,5.3 µM,1.3 µM,4.1,–,–
COc1ccc(F)cc1C(=O)/C=C/c1cnc2ccccc2c1,1.1 µM,0.46 µM,2.4,–,–
COc1ccc(OC)c(C(=O)/C=C/c2ccc3ccccc3c2)c1,5 µM,5.5 µM,0.91,–,–

SMILES,IC50 [1],IC50 [2],Ratio IC50 [3],Activity [4],half-life [5]
COc1cc(C(=O)/C=C/c2ccc3ccccc3c2)cc(OC)c1OC,6 µM,6.6 µM,0.91,–,–
COc1ccc(C(=O)/C=C/c2cnc3ccccc3c2)c(OC)c1,3.3 µM,4.8 µM,0.7,–,–
O=C(/C=C/c1ccnc2ccccc12)c1ccc(Cl)c(Cl)c1,0.8 µM,1.7 µM,0.47,inactive,–
COc1ccc(C(=O)/C=C/c2ccc3ccccc3n2)c(OC)c1,1.2 µM,2 µM,0.6,–,–
COc1ccc(C(=O)/C=C/c2cnc3ccccc3c2)cc1Cl,1.6 µM,2.3 µM,0.7,–,–
COc1cc(F)ccc1C(=O)/C=C/c1ccnc2ccccc12,6.2 µM,6 µM,1,–,–
COc1cccc(OC)c1C(=O)/C=C/c1ccnc2ccccc12,5.7 µM,13 µM,0.44,–,–
COc1cccc(OC)c1C(=O)/C=C/c1cccc2ccccc12,3.1 µM,3.2 µM,0.97,–,–
COc1ccc(C(=O)/C=C/c2ccc3ccccc3c2)cc1OC,7.7 µM,9.8 µM,0.79,–,–
COc1ccc(F)cc1C(=O)/C=C/c1ccnc2ccccc12,4.1 µM,5.1 µM,0.8,–,–
O=C(/C=C/c1cnc2ccccc2c1)c1ccc(F)cc1F,6.2 µM,5 µM,1.2,–,–
COc1ccc(OC)c(C(=O)/C=C/c2ccnc3ccccc23)c1,7.3 µM,3 µM,2.4,–,–
COc1ccc(C(=O)/C=C/c2cnc3ccccc3c2)c(F)c1,3.1 µM,2.1 µM,1.5,–,–
COc1ccc(OC)c(C(=O)/C=C/c2cccc3ccccc23)c1,2.8 µM,2.9 µM,0.97,–,–
COc1ccc(C(=O)/C=C/c2ccc3ccccc3c2)cc1,> 17 µM,> 17 µM,–,–,–
COc1cccc(OC)c1C(=O)/C=C/c1ccc2ccccc2c1,3.3 µM,3.4 µM,0.97,–,–
COc1cc(OC)cc(C(=O)/C=C/c2cnc3ccccc3c2)c1,4.3 µM,11 µM,0.39,–,–
O=C(/C=C/c1cnc2ccccc2c1)c1ccc(Cl)cc1Cl,6.3 µM,7.9 µM,0.8,–,–
O=C(/C=C/c1ccnc2ccccc12)c1cc(F)ccc1F,8.6 µM,3.7 µM,2.3,–,–
